Legend:
[1] = test system: HCC 2998; test: Antitumor activity against human HCC 2998 cells assessed as growth inhibition at 10 uM relative to control; type: functional; details: read-out: GI
How it was run: (§1)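 After drug addition, plates were incubated 48 h at 37 °C under 5% CO2. Adherent cells were fixed with cold TCA (10% final, 60 min, 4 °C) and suspension cells with 16% final TCA. Staining used 0.4% SRB in 1% acetic acid, solubilized in 10 mM trizma, read at A515. Percent growth was calculated from time-zero, control and treated absorbances.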

[2] = test system: NCI-H322M; test: Antitumor activity against human NCI-H322M cells assessed as growth inhibition at 10 uM relative to control; type: functional; details: read-out: GI; how it was run: as §1
[3] = test system: SF-295; test: Antitumor activity against human SF-295 cells assessed as growth inhibition at 10 uM relative to control; type: functional; details: read-out: GI; how it was run: as §1
[4] = test system: A498; test: Antitumor activity against human A498 cells assessed as growth inhibition at 10 uM relative to control; type: functional; details: read-out: GI; how it was run: as §1
[5] = test system: HL-60; test: Antitumor activity against human HL-60 cells assessed as growth inhibition at 10 uM relative to control; type: functional; details: read-out: GI; how it was run: as §1
[6] = test system: EKVX; test: Antitumor activity against human EKVX cells assessed as growth inhibition at 10 uM relative to control; type: functional; details: read-out: GI; how it was run: as §1
[7] = test system: NCI-H460; test: Antitumor activity against human NCI-H460 cells assessed as growth inhibition at 10 uM relative to control; type: functional; details: read-out: GI; how it was run: as §1
[8] = test system: OVCAR-5; test: Antitumor activity against human OVCAR-5 cells assessed as growth inhibition at 10 uM relative to control; type: functional; details: read-out: GI; how it was run: as §1
[9] = test system: SR; test: cells; details: Homo sapiens
[10] = test system: M14; test: Antitumor activity against human M14 cells assessed as growth inhibition at 10 uM relative to control; type: functional; details: read-out: GI; how it was run: as §1
[11] = test system: Hs-578T; test: Antitumor activity against human Hs-578T cells assessed as growth inhibition at 10 uM relative to control; type: functional; details: read-out: GI; how it was run: as §1
[12] = test system: TK-10; test: Antitumor activity against human TK-10 cells assessed as growth inhibition at 10 uM relative to control; type: functional; details: read-out: GI
How it was run: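 Drug exposure 48 h at 37 °C, 5% CO2. Adherent cells fixed with cold TCA (10% final), suspension cells with TCA (16% final). Stained with 0.4% SRB in 1% acetic acid, dissolved in 10 mM Tris, A515. Growth relative to time-zero and untreated control.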

[13] = test system: OVCAR-8; test: Antitumor activity against human OVCAR-8 cells assessed as growth inhibition at 10 uM relative to control; type: functional; details: read-out: GI; how it was run: as §1
[14] = test system: MDA-MB-435; test: Antitumor activity against human MDA-MB-435 cells assessed as growth inhibition at 10 uM relative to control; type: functional; details: read-out: GI; how it was run: as §1
[15] = test system: IGROV-1; test: Antitumor activity against human IGROV-1 cells assessed as growth inhibition at 10 uM relative to control; type: functional; details: read-out: GI; how it was run: as §1
[16] = test system: SR; test: Induction of apoptosis in human SR cells assessed as early apoptotic cells incubated for 24 hrs by AnnexinV-FITC/propidium iodide staining based flow cytometry (Rvb =0.29%); type: functional
[17] = test system: SR; test: Induction of cell cycle arrest in human SR cells assessed as accumulation of cells at S phase incubated for 24 hrs by PI staining based flow cytometry analysis (reference value: 38.42%); type: functional
[18] = test system: SR; test: Induction of apoptosis in human SR cells assessed as necrotic cells incubated for 24 hrs by AnnexinV-FITC/propidium iodide staining based flow cytometry (Rvb =0.92%); type: functional
[19] = test system: SR; test: Induction of apoptosis in human SR cells assessed as late apoptotic cells incubated for 24 hrs by AnnexinV-FITC/propidium iodide staining based flow cytometry (Rvb =0.18%); type: functional
[20] = test system: SR; test: Induction of cell cycle arrest in human SR cells assessed as accumulation of cells at pre-G phase incubated for 24 hrs by PI staining based flow cytometry analysis (reference value: 1.39%); type: functional
[21] = target: Phosphatidylinositol 4,5-bisphosphate 3-kinase catalytic subunit alpha isoform (Homo sapiens, UniProt P42336); test: Inhibition of PI3Kalpha (unknown origin)
Sequence of Phosphatidylinositol 4,5-bisphosphate 3-kinase catalytic subunit alpha isoform (P42336 whole entry, canonical isoform): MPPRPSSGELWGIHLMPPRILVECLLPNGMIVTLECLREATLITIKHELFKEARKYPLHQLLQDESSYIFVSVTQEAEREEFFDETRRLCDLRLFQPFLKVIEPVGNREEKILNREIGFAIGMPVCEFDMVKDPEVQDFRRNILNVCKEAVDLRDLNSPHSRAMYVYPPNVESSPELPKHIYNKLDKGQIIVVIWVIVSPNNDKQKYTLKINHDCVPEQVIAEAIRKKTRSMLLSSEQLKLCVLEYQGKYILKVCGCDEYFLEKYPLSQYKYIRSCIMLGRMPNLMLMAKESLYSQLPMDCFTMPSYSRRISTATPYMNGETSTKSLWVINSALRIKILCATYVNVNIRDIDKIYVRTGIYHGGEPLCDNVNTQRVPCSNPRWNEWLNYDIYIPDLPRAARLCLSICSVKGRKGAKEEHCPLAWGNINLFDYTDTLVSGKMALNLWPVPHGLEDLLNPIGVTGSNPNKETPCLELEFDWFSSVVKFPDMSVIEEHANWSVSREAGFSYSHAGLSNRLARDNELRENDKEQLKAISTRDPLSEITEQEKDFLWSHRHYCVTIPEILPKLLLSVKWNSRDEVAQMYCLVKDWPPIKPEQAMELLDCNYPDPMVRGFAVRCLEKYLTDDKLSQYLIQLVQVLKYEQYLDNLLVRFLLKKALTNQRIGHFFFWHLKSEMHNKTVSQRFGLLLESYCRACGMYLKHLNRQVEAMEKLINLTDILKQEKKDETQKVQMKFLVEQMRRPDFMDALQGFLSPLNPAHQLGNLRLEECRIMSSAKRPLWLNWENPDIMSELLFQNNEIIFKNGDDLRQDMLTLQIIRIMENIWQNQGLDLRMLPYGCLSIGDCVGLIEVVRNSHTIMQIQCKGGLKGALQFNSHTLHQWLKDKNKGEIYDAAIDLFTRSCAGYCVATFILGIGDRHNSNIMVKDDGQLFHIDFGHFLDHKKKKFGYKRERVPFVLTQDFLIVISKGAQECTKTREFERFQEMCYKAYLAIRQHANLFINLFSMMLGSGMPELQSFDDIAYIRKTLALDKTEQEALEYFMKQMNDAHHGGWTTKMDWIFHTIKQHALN
How it was run: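 Inhibitor preincubated 10 min before PIP2 substrate in kinase reaction buffer (25 µl final), 1 h reaction. Product detected by competition with biotinylated PIP3 for GRP1, with SA-HRP and TMB colour.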

[22] = Cytotoxicity against human PCS-800-011 cells assessed as inhibition of cell growth by MTT assay; type: toxicity, cell-based
[23] = test system: SR; test: Induction of cell cycle arrest in human SR cells assessed as accumulation of cells at G2/M phase incubated for 24 hrs by PI staining based flow cytometry analysis (reference value: 8.57%); type: functional
[24] = test system: SR; test: Induction of cell cycle arrest in human SR cells assessed as accumulation of cells at G1 phase incubated for 24 hrs by PI staining based flow cytometry analysis (reference value: 53.01%); type: functional
[25] = target: T1, Serine/threonine-protein kinase mTOR (Homo sapiens, UniProt P42345); test: Inhibition of mTOR (unknown origin) incubated for 1 hr by ELISA analysis
How it was run: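 Glutathione-coated plate loaded with mTOR substrate (1 h, room temperature). mTOR with compound in 2X kinase assay buffer, 30 min at 30 °C, then stop solution. Phospho-p70S6K-T389 detected by primary antibody, then HRP conjugate (1 h each), TMB, A450 with 540 or 595 nm reference.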

[26] = test system: SR; test: Induction of cell cycle arrest in human SR cells assessed as cell debris incubated for 24 hrs by PI staining based flow cytometry analysis (reference value: 1.93%); type: functional
[27] = test system: SR; test: Induction of cell cycle arrest in human SR cells assessed as cell aggregates incubated for 24 hrs by PI staining based flow cytometry analysis (reference value: 1.47%); type: functional
[28] = target: T1, Serine/threonine-protein kinase mTOR; test: Inhibition of mTOR in human SR cells by Western blot analysis; type: cell-based

Structure (SMILES) | inhibition of growth at 10 µM [1] [%] | inhibition of growth at 10 µM [2] [%] | inhibition of growth at 10 µM [3] [%] | inhibition of growth at 10 µM [4] [%] | inhibition of growth at 10 µM [5] [%] | inhibition of growth at 10 µM [6] [%] | inhibition of growth at 10 µM [7] [%] | inhibition of growth at 10 µM [8] [%] | IC50 [9] [nM] | inhibition of growth at 10 µM [10] [%] | inhibition of growth at 10 µM [11] [%] | inhibition of growth at 10 µM [12] [%] | inhibition of growth at 10 µM [13] [%] | inhibition of growth at 10 µM [14] [%] | inhibition of growth at 10 µM [15] [%] | Activity [16] [%] | Activity [17] [%] | Activity [18] [%] | Activity [19] [%] | Activity [20] [%] | further results
N#Cc1c(-c2ccc(Cl)cc2)nc(N/N=C/c2ccc[nH]2)nc1N1CCOCC1 | < 1 | < 1 | 41.6 | 68.3 | 97.7 | 34 | 63.3 | < 1 | 770 | < 1 | < 1 | 36.7 | 14.9 | < 1 | 32.6 |  |  |  |  |  | 
COc1cc(/C=N/Nc2nc(-c3ccc(Cl)cc3)c(C#N)c(N3CCOCC3)n2)cc(OC)c1OC | < 1 | 16.4 | 13.8 | 33.7 | 40.8 | 53.7 | 46.2 | 27.9 | 350 | 48.8 | 14.4 | 15.7 | 46.6 | 20.1 | 39.1 |  |  |  |  |  | 
N#Cc1c(-c2ccc(Cl)cc2)nc(N/N=C/c2cccc(O)c2)nc1N1CCOCC1 | < 1 | 13.7 | < 1 | 24.9 | 33.4 | 33.4 | 22.1 | < 1 | 90 | 33.4 | 10.6 | 21 | 34.6 | 13 | 35.1 | 2.61 | 26.95 | 9.61 | 19.19 | 31.4 | IC50 [21]: 1270 nM; IC50 [22]: 44500 nM; Activity [23]: 33.77%; Activity [24]: 39.28%; IC50 [25]: 2850 nM; Activity [26]: 2.24%; Activity [27]: 1.61%
N#Cc1c(-c2ccc(Cl)cc2)nc(N/N=C/c2cccc(Cl)c2)nc1N1CCOCC1 | < 1 | 11.2 | < 1 | 57.8 | 28.5 | 22.3 | < 1 | < 1 | 100 | 15.4 | < 1 | < 1 | < 1 | < 1 | 24.8 | 3.54 | 29.41 | 12.76 | 27.96 | 44.26 | IC50 [28]: 103 nM; IC50 [21]: 170 nM; IC50 [22]: 17500 nM; Activity [23]: 37.64%; Activity [24]: 32.95%; IC50 [25]: 830 nM; Activity [26]: 1.96%; Activity [27]: 1.51%
N#Cc1c(-c2ccc(Cl)cc2)nc(N/N=C2/C(=O)Nc3ccc(Br)cc32)nc1N1CCOCC1 | < 1 | < 1 | < 1 | 26.3 | < 1 | < 1 | < 1 | < 1 |  | < 1 | < 1 | < 1 | < 1 | < 1 | < 1 |  |  |  |  |  | 
CSc1nc(Cl)c(C#N)c(-c2ccc(Cl)cc2)n1 | < 1 | < 1 | < 1 | < 1 | < 1 | < 1 | < 1 | < 1 |  | < 1 | < 1 | < 1 | < 1 | < 1 | < 1 |  |  |  |  |  | 
